pIC50: −log10 of the molar value. Values joined by “and” are separate entries in the source; they are usually repeats but may differ in a detail not shown here. Equal entries are not always repeated. Where two headings read alike, the source gives them in different places.
Columns and labels:
Panc-1 cells [1] = assay: Growth inhibition assay, Panc-1 cells; format: cell-based, human; details: for IC50 vs. BACPT: ratio of IC50 to that of BACPT; for IC90 vs. BACPT: ratio of IC90 to that of BACPT
Panc-1 xenografts = details: Panc-1 xenograft; for Median T–C: two tumor volume doublings
Panc-1 cells [2] = assay: Drug interaction assay with gemcitabine in Panc-1 cells; format: cell-based, human; details: for Dose reduction index: gemcitabine followed 24 h by BACPT, Panc-1
In short: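 Panc-1 cells were grown in DMEM with 10% FBS and seeded at 3,000 cells/well. Gemcitabine was given first, then the test compound 24 h later. Exposure was 3 days, followed by 2 days in drug-free medium. Survival was read by ATP assay, with seven dose levels per curve in triplicate. Interaction was analysed by the Chou combination-index method as a function of fraction affected (fa = 0.5 is the IC50).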

IMR-32 histocultures = assay: Histoculture assay, IMR-32; format: cell-based, human; details: hypoxic (1.5% O2) and acidic (pH 6.8), results not shown
[3] = tested on: NGP neuroblastoma cell line; assay: Growth inhibition assay, NGP neuroblastoma cells; format: cell-based, human
[4] = tested on: SK-N-MC neuroblastoma cell line; assay: Growth inhibition assay, SK-N-MC neuroblastoma cells; format: cell-based, human
[5] = tested on: SK-N-BE(2c) neuroblastoma cell line; assay: Growth inhibition assay, SK-N-BE; format: cell-based, human
[6] = tested on: IMR-32 neuroblastoma cell line; assay: Growth inhibition assay, IMR-32 neuroblastoma cells; format: cell-based, human
MCF-7 cells = MCF-7 cells cultured at pH 6.8 vs. 7.4; cited from earlier work
NCI-H460 xenografts = details: NCI-H460 xenograft, i.p. 5/2/5 schedule vs irinotecan i.v. Q4D×3
SF-295 xenografts = details: SF-295 xenograft, i.p. 5/2/5 schedule vs irinotecan i.v. Q4D×3
HT29 xenografts = details: HT29 xenograft, i.p. 5/2/5 schedule vs irinotecan i.v. Q4D×3
[7] = 60 mg/kg i.v., Q4D×3 schedule, 60 mg/kg
[8] = read-out: IC50 (nM) pH 6.8, pH 6.8
[9] = read-out: IC50 (nM) pH 7.4, pH 7.4
[10] = 8.0 mg/kg i.p., 5/2/5 schedule, 8 mg/kg

Compound: Cn1nnc2c(C(N)=O)ncn2c1=O [Temozolomide]
- IC50 (nM) (Panc-1 cells [1]; Panc-1 cells): inactive

Compound: COc1cc([C@@H]2c3cc4c(cc3[C@@H](O[C@@H]3O[C@@H]5CO[C@@H](C)O[C@H]5[C@H](O)[C@H]3O)[C@H]3COC(=O)[C@H]23)OCO4)cc(OC)c1O [Etoposide]
- pIC50 (Panc-1 cells [1]; Homo sapiens, PANC-1): 6.19
- IC90 (Panc-1 cells [1]; Homo sapiens, PANC-1): 8750 nM
- IC50 vs. BACPT (Panc-1 cells [1]; Panc-1 cells): 160
- IC90 vs. BACPT (Panc-1 cells [1]; Panc-1 cells): 102

Compound: O=c1[nH]cc(F)c(=O)[nH]1 [5-Flurouracil]
- pIC50 (Panc-1 cells [1]; Homo sapiens, PANC-1): 5.04
- IC90 (Panc-1 cells [1]; Homo sapiens, PANC-1): 97600 nM
- IC50 vs. BACPT (Panc-1 cells [1]; Panc-1 cells): 2,257
- IC90 vs. BACPT (Panc-1 cells [1]; Panc-1 cells): 1,136

Compound: C#Cc1cccc(Nc2ncnc3cc(OCCOC)c(OCCOC)cc23)c1 [Erlotinib]
- IC50 (nM) (Panc-1 cells [1]; Panc-1 cells): inactive

Compound: Nc1ncn([C@H]2C[C@H](O)[C@@H](CO)O2)c(=O)n1 [Decitabine]
- pIC50 (Panc-1 cells [1]; Homo sapiens, PANC-1): 4.16
- IC90 (nM) (Panc-1 cells [1]; Panc-1 cells): not achieved
- IC50 vs. BACPT (Panc-1 cells [1]; Panc-1 cells): 16,963

Compound: CCc1c2c(nc3ccc(OC(=O)N4CCC(N5CCCCC5)CC4)cc13)-c1cc3c(c(=O)n1C2)COC(=O)[C@]3(O)CC [CPT-11, irinotecan]
- Maximum body weight loss (%) (Panc-1 xenografts; 40 mg/kg i.v., Q4D×3 schedule): 2%
- Median survival (Panc-1 xenografts; 40 mg/kg i.v., Q4D×3 schedule): 35.0 ± 9.3 days
- TFS (Panc-1 xenografts; 40 mg/kg i.v., Q4D×3 schedule): 0
- Maximum body weight loss (%) (Panc-1 xenografts; 60 mg/kg i.v., Q4D×3 schedule): 6%
- TFS (Panc-1 xenografts; 60 mg/kg i.v., Q4D×3 schedule): 0
- Median survival (Panc-1 xenografts; [7]): 31.4 ± 1.5 days
- TFS (Panc-1 xenografts; [7]): no tumor-free animals

Compound: Nc1ccn([C@@H]2O[C@H](CO)[C@@H](O)C2(F)F)c(=O)n1 [Gemcitabine]
- Dose reduction index (Panc-1 cells [2]; Fraction affected 0.2): 1.0
- Dose reduction index (Panc-1 cells [2]; Fraction affected 0.3): 1.6
- Dose reduction index (Panc-1 cells [2]; Fraction affected 0.4): 2.3
- Dose reduction index (Panc-1 cells [2]; Fraction affected 0.5 (IC50)): 3.1
- Dose reduction index (Panc-1 cells [2]; Fraction affected 0.6): 3.9
- Dose reduction index (Panc-1 cells [2]; Fraction affected 0.7): 4.8
- Dose reduction index (Panc-1 cells [2]; Fraction affected 0.8): 5.8
- pIC50 (Panc-1 cells [1]; Homo sapiens, PANC-1): 7.64
- IC90 (Panc-1 cells [1]; Homo sapiens, PANC-1): 117 nM
- IC50 vs. BACPT (Panc-1 cells [1]; Panc-1 cells): 6
- IC90 vs. BACPT (Panc-1 cells [1]; Panc-1 cells): 1

Compound: CCc1c2c(nc3ccc(O)cc13)-c1cc3c(c(=O)n1C2)COC(=O)[C@]3(O)CC [SN-38]
- pIC50 (IMR-32 histocultures): 5.00

Compound: Cc1nc(Nc2ncc(C(=O)Nc3c(C)cccc3Cl)s2)cc(N2CCN(CCO)CC2)n1 [Dasatinib]
- pIC50 (Panc-1 cells [1]; Homo sapiens, PANC-1): 5.16
- IC90 (Panc-1 cells [1]; Homo sapiens, PANC-1): 13200 nM
- IC50 vs. BACPT (Panc-1 cells [1]; Panc-1 cells): 1,693
- IC90 vs. BACPT (Panc-1 cells [1]; Panc-1 cells): 154

Compound: Nc1ncn([C@@H]2O[C@H](CO)[C@@H](O)[C@H]2O)c(=O)n1 [5-Azacytidine]
- pIC50 (Panc-1 cells [1]; Homo sapiens, PANC-1): 4.16
- IC90 (nM) (Panc-1 cells [1]; Panc-1 cells): not achieved
- IC50 vs. BACPT (Panc-1 cells [1]; Panc-1 cells): 16,916

Compound: CCCCc1c2c(nc3ccc(N)cc13)-c1cc3c(c(=O)n1C2)COC(=O)C3(O)CC (stereo not drawn) [BACPT, 7-Butyl-10-amino-camptothecin]
- Fold increase at acidic pH ([3]; pH 6.8 vs 7.4): 49
- IC50 [3, 8]: 26 nM
- IC50 [3, 9]: 1290 nM
- pIC50 (IMR-32 histocultures): 6.70
- Fold increase at acidic pH ([4]; pH 6.8 vs 7.4): 8
- IC50 [4, 9]: 0.001 nM
- Dose reduction index (Panc-1 cells [2]; Fraction affected 0.2): 2.0
- Dose reduction index (Panc-1 cells [2]; Fraction affected 0.3): 5.3
- Dose reduction index (Panc-1 cells [2]; Fraction affected 0.4): 11.0
- Dose reduction index (Panc-1 cells [2]; Fraction affected 0.6): 38.0
- Dose reduction index (Panc-1 cells [2]; Fraction affected 0.7): 69.1
- Dose reduction index (Panc-1 cells [2]; Fraction affected 0.8): 133.8
- interaction in combination with gemcitabine (combination index) (Panc-1 cells [2]; Panc-1, molar ratio 100:1 gemcitabine:BACPT, median effect analysis): additive (CI = 1) to synergistic (CI < 1)
- Fold increase at acidic pH ([5]; pH 6.8 vs 7.4): 5
- IC50 [5, 8]: 0.019 nM
- IC50 [5, 9]: 0.099 nM
- Fold increase at acidic pH ([6]; IMR-32, pH 6.8 vs 7.4): 12
- IC50 ([6]; read-out: IC50 (nM) pH 6.8, IMR-32, pH 6.8): 127 nM
- IC50 ([6]; read-out: IC50 (nM) pH 7.4, IMR-32, pH 7.4): 1390 nM
- pIC50 (Panc-1 cells [1]; Panc-1 cells): 8.40
- IC90 (Panc-1 cells [1]; Panc-1 cells): 86 nM
- IC50 vs. BACPT (Panc-1 cells [1]; Panc-1 cells): 1
- IC90 vs. BACPT (Panc-1 cells [1]; Panc-1 cells): 1
- increase in potency at acidic pH (MCF-7 cells): ~15 fold

Compound: CCC1=C[C@@H]2CN(C1)Cc1c([nH]c3ccccc13)[C@@](C(=O)OC)(c1cc3c(cc1OC)N(C)[C@H]1[C@@](O)(C(=O)OC)[C@H](OC(C)=O)[C@]4(CC)C=CCN5CC[C@]31[C@@H]54)C2 [Vinorelbine]
- pIC50 (Panc-1 cells [1]; Homo sapiens, PANC-1): 6.99
- IC90 (nM) (Panc-1 cells [1]; Panc-1 cells): not achieved
- IC50 vs. BACPT (Panc-1 cells [1]; Panc-1 cells): 25

Compound: 7-butyl-10-amino-camptothecin-(20S) β-alanine-lysine [BACPTDP]
- Median survival (Panc-1 xenografts; 4.5 mg/kg i.p., 5/2/5 schedule): 27.4 ± 2.0 days
- TFS (Panc-1 xenografts; 4.5 mg/kg i.p., 5/2/5 schedule): 0
- Median T–C (Panc-1 xenografts; 4.5 mg/kg i.p., 5/2/5 schedule): 10.9 days
- Median survival (Panc-1 xenografts; [10]): 67 days and 66.7 ± 7.8 days
- TFS (tumor-free animals at 95 days) (Panc-1 xenografts; [10]): 2/6 and 2
- Median T–C (Panc-1 xenografts; 8.0 mg/kg i.p., 5/2/5 schedule): 60.0 days
- antitumor activity relative to irinotecan (NCI-H460 xenografts): comparable to irinotecan
- antitumor activity relative to irinotecan (SF-295 xenografts): comparable to irinotecan
- antitumor activity relative to irinotecan (HT29 xenografts): comparable to irinotecan

Source: article PMC2982901 (Cancer chemotherapy and pharmacology, 2010)
